# procasp3 activ – procaspase-3 (human) activation; P42574; recombinant procaspase-3 D3A, Ac-DEVD-pNA absorbance 405 nm; hit rate 0.11% among 330,000; activation, % at 8.5 µM;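 active = activation above the mean of all tested compounds plus 3 SD, cut at about 21% in these data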
#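 Assay system – Procaspase-3 D3A mutant, all three cleavage aspartates alanine · Controls – DMSO-only low control, 5 µM PC-3 D3A high control · Schedule – 1 h compound preincubation, 2 h substrate hydrolysis at 25 °C · Signal – 405 nm absorbance of p-nitroaniline, reads at 0 and 120 min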
# proCasp7 act – activates human procaspase-7, counter-screen for procaspase-3 activators. P55210. recombinant procaspase-7, Ac-DEVD-pNA absorbance 405 nm; D23A/D198A/D206A triple mutant, cannot self-cleave; scale: DMSO 0, 5 µM enzyme 100. activation, % at 8.5 µM. hit rate 0.093% among 330,000. AID 463210;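 active = percent activation above the screen-wide mean plus 3 SD, cut at about 25% in these data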
#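 Replicates: singlicate. Assay system: Procaspase-7 triple mutant (PC-7 D3A). Signal: 405 nm absorbance of p-nitroaniline. Times: 1 h preincubation, 2 h reaction. Buffer or medium: Zinc-free HEPES pH 7.4 with 300 mM NaCl, 0.01% Triton X-100. Also added: DEVD-pNA substrate. Benchmarks: DMSO wells as 0%, DMSO with 5 µM added PC-7 as 100%.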
# PLCb3 inh – inhibitors of human phospholipase C beta3; Purified PLC-beta3, fluorogenic substrate, fluorescence; inhibition, % at 12.2 µM; hit rate 0.18% among 370,000; AID 720704; in the data active = inhibition above about 11%
# Arrestin-AP2 inh – human beta-arrestin and AP2 interaction inhibition; FITC-arrestin peptide / GST-AP2 beads, flow cytometry; AP2 beta2 appendage carries R879A mutation; inhibition, % at 10 µM; hit rate 0.31% among 340,000; AID 504490;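 active = inhibition above a set limit, near 3 SD of compounds lacking own fluorescence, cut at about 54% in these data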
#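 Material – GST-tagged AP2 beta2-adaptin appendage (R879A) on 4 µm glutathione beads · Probe or stimulus – fluorescein-tagged arrestin peptide at 50 nM final · Timing – 12 min plus 1 h, RT · Detection – bead flow cytometry, FITC channel · Read-out basis – inhibition as reduced fluorescein signal on beads, percent · Medium – PBS plus Tween 20 (0.05%) and BSA (0.1%)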
# PLC-gamma1 inh – PLC-gamma1 (human) inhibition, primary screen | inhibition, % at 12.2 µM | AID 720700 | hit rate 0.84% among 370,000 | P19174 | purified PLC-gamma1, fluorogenic substrate, fluorescence
# sPLA2-III inh – Blocks human group III sPLA2 activity; Q9NZ20; QFRET BODIPY PC-A2 liposome hydrolysis, fluorescence; inhibition, % at 12.2 µM; hit rate 0.56% among 370,000; AID 743126;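 active = inhibition above mean plus 3 SD of compounds lying within the high and low control bounds, cut at about 19% in these data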
# PLCgamma1 ctr – counter-screen for PLC-beta3 inhibitors: inhibitors of human PLC-gamma1; shares compounds with PLC-gamma1 inh; purified PLC-gamma1, fluorogenic substrate, fluorescence; inhibition, % at 12.3 µM; hit rate 3.1% among 3,300
# PLCbeta3 conf – confirmation of human PLC-beta3 inhibitors; shares compounds with PLC-gamma1 inh; purified PLC-beta3, fluorogenic substrate fluorescence; inhibition, % at 12.3 µM; hit rate 1% among 3,300; in the data active = inhibition above about 11%
# Hits are given with their value; 0 = inactive; - = not tested or not shown. Only some compounds are listed: those with a hit (about 1.9% of all), similar ones and a draw of the others. Rule as the data show it, unless noted: active = inhibition above about 9.5%; inactive = the rest.
SMILES,procasp3 activ,proCasp7 act,PLCb3 inh,Arrestin-AP2 inh,PLC-gamma1 inh,sPLA2-III inh,PLCgamma1 ctr,PLCbeta3 conf
O=C(N/N=C\c1ccc(Cl)cc1)C1=NOC2COC3(CCN(c4ccc([N+](=O)[O-])cc4)CC3)OCC12 (stereo not given),0,0,13,0,14,0,0,0
O=C1NC(c2ccccc2)=NC1(NS(=O)(=O)c1ccccc1)C(F)(F)F (stereo not given),0,0,11.1,0,0,0,0,0
C[C@@H]1COc2cc(Br)ccc2S(=O)(=O)N1Cc1cn(Cc2ccc(C(F)(F)F)cc2)nn1,-,-,0,-,0,0,-,-
CC(=O)Nc1ccc(S(=O)(=O)N2c3ccc(F)cc3CCC2C)cc1 (stereo not given),0,0,0,0,10.0,0,0,0
CCc1ccc(C(=O)CN2C(=O)NC(C)(CCc3ccccc3)C2=O)cc1 (stereo not given),0,0,0,0,0,0,-,-
COC(=O)C1=C(C(=O)OC)[C@@H]2N(C)c3ccc(OC)cc3[C@@]23C[C@@H](C(=O)OC)N(C(=O)CC(C)C)C3=N1,0,0,0,0,9.6,0,0,0
CCOc1ccc(OCCCC(=O)NNC(=O)c2ccncc2)cc1,0,0,0,0,15,0,0,0
NNC(=O)CNc1cccc(Br)c1,0,0,0,0,0,0,-,-
CC1CCC(C(C)C)C(OCC(O)C[N+]2(C)CCCCC2)C1 (stereo not given),0,0,0,0,11,0,0,0
CCOC(=O)/C(C#N)=C/c1c(OCC)n(CC)c2ccccc12,0,0,0,0,10,0,0,0
COC(=O)N[C@H](C(=O)N[C@@H](Cc1ccccc1)[C@@H](O)CN(Cc1ccc(-c2ccccn2)cc1)NC(=O)[C@@H](NC(=O)OC)C(C)(C)C)C(C)(C)C,-,-,11,-,15,0,0,0
CC1(C(=O)NC2CCCCCCC2)CCC(=O)N1Cc1cccnc1 (stereo not given),0,0,0,0,13,0,0,0
O=Cc1c[nH]c2ncccc12,0,0,0,0,10.2,0,0,0
COc1ccc(C(C)NC(=S)NCc2ccc(F)cc2)cc1OC (stereo not given),0,0,0,0,17,0,0,0
O=C(NCc1ccc(F)cc1)Nc1nnc([C@@H]2C[C@H](O)[C@@H](CO)O2)s1,-,-,0,-,0,0,-,-
Cc1nc2ccccc2c(=O)n1NC(=O)/C=C/c1ccccc1Cl,0,0,0,0,0,0,-,-
CC(=O)N1CCc2c(sc(NC(=O)CS(=O)(=O)c3ccc(F)cc3)c2C(N)=O)C1,0,0,0,0,0,0,-,-
O=C(N1CCCC1)n1ncc(-c2ccc(-c3ccccc3)cc2)n1,-,-,0,-,0,0,-,-
COC(=O)C[C@@H]1CC[C@@H]2[C@@H](COc3ccc(NC(C)=O)cc3C(=O)N2C)O1,-,-,0,-,0,0,-,-
CCOC(=O)C1CCN(C(=O)CCn2c(=O)oc3ccccc32)CC1,-,-,0,-,9.6,0,0,0
CC(=O)OCC(=O)Nc1ccc(Cl)cc1Cl,0,0,0,0,10,0,0,0
COc1cc(C(=O)NC2CCCCN(C(C)C)C2=O)cc(OC)c1OC (stereo not given),-,-,0,-,0,0,-,-
CCN(CC)C(=O)C1CCCN(Cc2ccc(N(C)C)cc2)C1 (stereo not given),0,0,0,0,10,0,0,0
CCCCNC(=O)C1CCCN1C(=O)NCc1ccccc1OC (stereo not given),-,-,0,-,0,0,-,-
O=[N+]([O-])c1ccc(N/N=C\c2ccccc2OCc2ccccc2)cc1,0,0,0,0,0,0,-,-
SMILES,procasp3 activ,proCasp7 act,PLCb3 inh,Arrestin-AP2 inh,PLC-gamma1 inh,sPLA2-III inh,PLCgamma1 ctr,PLCbeta3 conf
CCOC(=O)[C@@]12CN(C(=O)OC(C)(C)C)CC=C1N(Cc1ccc(OC)cc1)C(=O)[C@H]2CC(=O)N1CCN(C(=O)c2ccco2)CC1,-,-,0,-,0,0,-,-
Brc1cnc(OCc2ccccc2)nc1OCc1ccccc1,-,-,12,0,0,0,0,0
CC(C)CC(=O)Nc1cccc(NC(=O)CC(C)C)n1,0,0,0,0,10.0,0,0,0
O=C(NCCc1nc2ccccc2[nH]1)c1ccc(Br)o1,0,0,0,0,0,0,-,-
C#CCNC(=O)C[C@H]1C[C@@]2(C(=O)OC)C(=C[C@H](C(C)C)O[C@@H]2C2CC2)N(Cc2ccc3c(c2)OCO3)C1=O,-,-,0,-,0,0,-,-
Cc1ccc(-n2nc3c(c2NC(=O)c2ccc4c(c2)OCO4)CS(=O)C3)cc1 (stereo not given),0,0,0,0,11,0,0,0
O=C(CNC(=O)C1CCCCC1)Nc1cc(Cl)ccc1Cl,0,0,0,0,11,0,0,0
Cc1ccc(-n2c(SCC(=O)N/N=C/c3ccccc3C(=O)O)nnc2-c2ccccc2)cc1,0,0,0,0,0,0,-,-
O=c1c(CO)cc(CO)cc(CO)c1O,0,0,0,0,0,0,-,-
COc1ccccc1N1CCN(C2CCCN(C(=O)c3ccccn3)C2)CC1 (stereo not given),0,0,0,0,0,0,-,-
COc1ccc(CC2CCOC2=O)cc1 (stereo not given),0,0,0,0,10,0,0,0
CN(C)c1ccc(O)c2c1CC1CC3[C@@H](N(C)C)C(=O)C(C(N)=O)=C(O)[C@]3(O)C(=O)C1=C2O (stereo not given in full),0,0,0,0,17,0,0,0
Cc1cc2oc(=O)cc(CN3CCN(C/C=C/c4ccccc4)CC3)c2cc1O,0,0,0,0,0,0,-,-
O=C1CCCC(O)=C1N=Nc1cccc(C(=O)O)c1,0,0,0,0,0,0,-,-
COc1cc(/C=C2/C(=O)CNC2=O)ccc1O,0,0,0,0,0,0,-,-
CC(CCN1CCC(C(O)(c2ccccc2)c2ccccc2)CC1)Oc1cccc(F)c1 (stereo not given),-,-,0,-,0,0,-,-
COC(=O)[C@H](CC(C)C)N(Cc1cn(Cc2ccccc2)nn1)S(=O)(=O)c1ccc(F)cc1Br,-,-,0,-,0,0,-,-
COC(=O)[C@H]1C[C@]2(C(C=C(C)C)S(=O)(=O)c3ccccc3)c3ccccc3N[C@H]2N1 (stereo not given in full),-,-,0,-,0,0,-,-
CCOC(=O)C1=C(CC)Nc2ccccc2N=C1NC(=O)Cn1cnc2ccccc2c1=O,0,0,0,0,9.5,0,0,0
CCCCCCOc1ccc(C(=O)O)cc1C#N,0,0,0,0,9.8,0,0,0
CCn1cc(C(=O)NCCCN2CCCC(C)C2)c(=O)c2cc(S(=O)(=O)N(C)C3CCCCC3)ccc21 (stereo not given),0,0,0,0,0,0,-,-
Cc1ccc(CN2CCC[C@]3(N[C@H](c4ccc(C)cc4)[C@@H]4C(=O)N(Cc5ccccc5)C(=O)[C@@H]43)C2=O)cc1,-,-,0,-,9.9,0,0,0
COc1ccc(-c2noc(CN(C)Cc3ccccc3)n2)c(OC)c1OC,-,-,0,0,0,0,-,-
CN1C(=O)c2cc(NC(=O)Nc3ccccc3)ccc2OC[C@H]2O[C@@H](CC(=O)NCc3ccc(-c4ccccc4)cc3)CC[C@@H]21,-,-,0,-,0,0,-,-
